As usually defined, the Ki is the dissociation constant of the complex between target and ligand, obtained from inhibition or displacement. High values mean a looser hold on the target, low ones a stronger hold on the target. One may read the pKa as the pH at which an ionisable group is half protonated. A lower pKa goes with a stronger acid or weaker base.

Data set [1] has as its target T1, Adrenergic receptor alpha-2 (Rattus norvegicus, UniProt P22086+P19328+P22909).
T1 sequence (P22086 whole entry): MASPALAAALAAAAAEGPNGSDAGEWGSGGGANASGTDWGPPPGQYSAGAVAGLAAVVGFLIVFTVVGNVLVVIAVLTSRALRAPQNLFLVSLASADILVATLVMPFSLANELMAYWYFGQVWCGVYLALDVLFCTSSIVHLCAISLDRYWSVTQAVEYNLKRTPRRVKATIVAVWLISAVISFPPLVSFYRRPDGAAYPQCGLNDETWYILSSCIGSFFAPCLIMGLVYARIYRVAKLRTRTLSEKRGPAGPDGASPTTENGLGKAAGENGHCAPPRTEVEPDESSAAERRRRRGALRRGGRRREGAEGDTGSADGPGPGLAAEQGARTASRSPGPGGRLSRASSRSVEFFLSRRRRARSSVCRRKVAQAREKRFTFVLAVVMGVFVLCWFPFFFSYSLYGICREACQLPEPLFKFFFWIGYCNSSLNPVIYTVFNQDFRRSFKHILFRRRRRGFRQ
T1 sequence (P19328 whole entry): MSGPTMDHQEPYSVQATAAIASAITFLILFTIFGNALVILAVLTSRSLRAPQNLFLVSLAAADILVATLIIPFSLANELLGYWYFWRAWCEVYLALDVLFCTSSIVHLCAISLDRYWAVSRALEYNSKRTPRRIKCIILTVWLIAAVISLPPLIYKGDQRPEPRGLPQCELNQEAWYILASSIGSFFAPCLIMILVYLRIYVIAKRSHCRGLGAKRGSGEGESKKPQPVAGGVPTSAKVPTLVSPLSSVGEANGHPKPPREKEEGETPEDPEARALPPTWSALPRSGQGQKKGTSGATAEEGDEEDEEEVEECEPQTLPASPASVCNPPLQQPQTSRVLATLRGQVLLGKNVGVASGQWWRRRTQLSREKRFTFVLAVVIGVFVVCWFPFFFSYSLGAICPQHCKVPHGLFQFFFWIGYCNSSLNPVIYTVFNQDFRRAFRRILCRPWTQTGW
T1 sequence (P22909 whole entry): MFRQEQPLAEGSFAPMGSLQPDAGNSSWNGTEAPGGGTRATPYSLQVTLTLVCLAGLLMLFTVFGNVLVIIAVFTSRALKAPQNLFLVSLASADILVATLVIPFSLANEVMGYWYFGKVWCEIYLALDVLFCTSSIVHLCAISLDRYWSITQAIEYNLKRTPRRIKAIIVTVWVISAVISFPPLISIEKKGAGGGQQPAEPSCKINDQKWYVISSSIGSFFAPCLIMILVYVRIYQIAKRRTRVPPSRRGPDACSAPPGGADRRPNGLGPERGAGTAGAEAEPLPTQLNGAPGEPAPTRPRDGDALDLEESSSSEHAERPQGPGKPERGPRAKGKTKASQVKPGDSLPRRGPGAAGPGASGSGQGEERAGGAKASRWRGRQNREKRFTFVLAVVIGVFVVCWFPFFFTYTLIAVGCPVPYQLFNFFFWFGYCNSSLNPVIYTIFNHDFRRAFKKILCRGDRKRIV
The data set is described as follows: Displacement of [3H]clonidine from alpha-2 adrenergic receptor in Sprague-Dawley rat cortex. In a few lines:
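Male rat cortex homogenised in ice-cold 50 mM Tris/HCl (pH 7.7 at 25 °C), washed by three 50,000 × g spins. Membranes incubated with [3H]clonidine (final 2.0 nM) and 5 test concentrations over a 16-fold range, 25 °C for 30 min. Bound ligand collected by vacuum filtration onto GF/B filters and counted by scintillation. Nonspecific binding defined with 2 μM phentolamine. Run in quadruplicate; IC50 by log-probit, Ki by Cheng-Prusoff.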
(Loss of bound radioactivity is the signal in a displacement assay; it reports binding, not function.)

Data set [2] in a line: Dissociation constant, pKa of the compound. In kind it is physicochemical.
The target in data set [3] is T2, Phenylethanolamine N-methyltransferase (Homo sapiens, UniProt P11086).
T2 sequence (P11086 whole entry): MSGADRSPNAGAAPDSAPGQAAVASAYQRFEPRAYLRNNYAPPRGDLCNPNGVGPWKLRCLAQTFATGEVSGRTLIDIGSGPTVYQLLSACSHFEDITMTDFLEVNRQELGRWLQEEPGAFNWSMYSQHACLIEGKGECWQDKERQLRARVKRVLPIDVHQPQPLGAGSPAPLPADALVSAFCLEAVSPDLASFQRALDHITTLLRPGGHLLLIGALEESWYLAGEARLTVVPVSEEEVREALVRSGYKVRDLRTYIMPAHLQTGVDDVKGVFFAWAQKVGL
The data set is described as follows: Binding affinity to human PNMT.

Turning to `NS(=O)(=O)c1ccc2c(c1)CNC(C(F)F)C2` (stereo not drawn), in data set [1], the Ki was over 1000 µM.
`FC(F)C1Cc2ccc(Br)cc2CN1` (racemic) returned an inhibition constant (Ki) in data set [1] of 230 µM. In data set [2], this compound showed a pKa of 6.12.
The compound `O=S(=O)(NCC(F)(F)F)c1ccc2c(c1)CNC(C(F)(F)F)C2` (racemic) registered an inhibition constant Ki in data set [1] of over 1000 µM.
Compound `O=[N+]([O-])c1ccc2c(c1)CNC(C(F)F)C2` (racemic) returned an inhibition constant (Ki) in data set [1] of over 1000 µM. The pKa in data set [2] was found to be 5.83.
Consider `N#Cc1ccc2c(c1)CNC(C(F)F)C2` (racemic), for which the Ki in data set [1] is over 1000 µM.
Still for that read-out and setting: as for `CS(=O)(=O)c1ccc2c(c1)CNC(C(F)F)C2` (racemic), the figure is 2500 µM; as for `CCCNS(=O)(=O)c1ccc2c(c1)CNC(C(F)F)C2` (racemic), over 1000 µM; as for `O=S(=O)(Nc1ccc(Cl)cc1)c1ccc2c(c1)CNC(C(F)(F)F)C2` (racemic), over 1000 µM.
On the same count and under the same terms, under `FC(F)C1Cc2ccc(C(F)(F)F)cc2CN1` (racemic) stands 190 µM; under `CCNS(=O)(=O)c1ccc2c(c1)CNC(C(F)F)C2` (racemic), over 1000 µM; under `FC(F)C1Cc2ccc(I)cc2CN1` (racemic), over 1000 µM.
`O=[N+]([O-])c1ccc(NS(=O)(=O)c2ccc3c(c2)CNC(C(F)F)C3)cc1` (racemic): the inhibitory constant (Ki) in data set [1] was over 1000 µM.
For the compound `FC(F)C1Cc2ccccc2CN1` (racemic), the Ki in data set [1] was found to be 150 µM. The compound also yielded a pKa in data set [2] of 6.42.
Regarding `COCCCNS(=O)(=O)c1ccc2c(c1)CNC(C(F)(F)F)C2` (racemic), in data set [1], the Ki is over 1000 µM.
Consider `O=[N+]([O-])c1ccc(NS(=O)(=O)c2ccc3c(c2)CNC(C(F)(F)F)C3)cc1` (racemic), for which the values for the Ki in data set [1] and in data set [3] were over 1000 µM and 110 µM, respectively.
In the case of `O=S(=O)(NCC(F)(F)F)c1ccc2c(c1)CNC(C(F)F)C2` (racemic), the Ki in data set [1] was over 1000 µM.
In data set [1], `COCCCNS(=O)(=O)c1ccc2c(c1)CNC(C(F)F)C2` (racemic) had a Ki of over 1000 µM.
`CCCCNS(=O)(=O)c1ccc2c(c1)CNC(C(F)F)C2` (racemic) returned a Ki in data set [1] of over 1000 µM.
As for `O=S(=O)(Nc1ccc(Cl)cc1)c1ccc2c(c1)CNC(C(F)F)C2` (racemic), the Ki in data set [1] is over 1000 µM.

The values above are taken from ChEMBL document CHEMBL1147671, “Application of the Goldilocks effect to the design of potent and selective inhibitors of phenylethanolamine N-methyltransferase: balancing pKa and steric effects in the optimization of 3-methyl-1,2,3,4-tetrahydroisoquinoline inhibitors by beta-fluorination” (J Med Chem, 2006).
